How the values were obtained:
[1] = Extrapyramidal side effect test in cebus monkey; format: functional; conditions: read-out: MED
Outline: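 Groups of three to six were then dosed by gavage and observed hourly for 6–8 h for dystonia or dyskinesia. Any unequivocal sign counted as a positive response. Minimal effective dose was determined in at least three animals.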

[2] = target: GABA-A receptor; anion channel; experiment: Displacement of [3H]GABA from rat brain Gamma-aminobutyric acid receptor
Outline: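 GABA binding in membranes of rat whole brain minus cerebellum and brain stem (male Long-Evans, 150–250 g), using [3H]-GABA at 25 nM final. GABA at 1 mM final was the reference. IC50 from four or five concentrations by nonlinear curve fitting.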

[3] = target: Muscarinic acetylcholine receptor; experiment: Binding affinity against Muscarinic acetylcholine receptor in rat brain using [3H]- QNB; format: tissue-based
Outline: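 Muscarinic sites in rat brain stem membranes (male Long-Evans, 150–250 g), labelled with [3H]quinuclidinyl benzilate at 0.03 nM final. Oxotremorine at 100 μM final served as the reference displacer. IC50 from four or five concentrations by nonlinear curve fitting.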

[4] = Inhibition of sidman avoidance in squirrel monkeys after peroral administration; format: functional; conditions: po
Outline: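 Mature squirrel monkeys, trained on a modified Sidman avoidance lever schedule, were dosed orally and tested in 6-h sessions. Inhibition was expressed as % of each animal's own nondrug responding. At least three doses were given to four animals, with sessions at least 1 week apart. ED50 from nonlinear regression.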

[5] = target: Serotonin 1 (5-HT1) receptor (Rattus norvegicus, UniProt P28564+P30940+P19327+P28565); experiment: Binding affinity against serotonin-1 receptor in rat brain using [3H]5-HT; format: tissue-based
Outline: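 Serotonin-1 binding in rat cortex membranes (male Long-Evans, 150–250 g) with [3H]-5-HT at 2.0 nM final. (+)-Butaclamol at 1 μM final was the reference. IC50 from four or five concentrations by nonlinear curve fit.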

Rattus norvegicus [6] = experiment: Compound was tested for its affect on the accumulation of the dopamine metabolite homovanillic acid (HAV) in the rat striatum at 25 mg/kg dose after peroral administration; format: functional; conditions: route oral
Outline: (§1)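 Male Long–Evans rats were dosed orally and decapitated 2 h later. Striatal HVA was isolated on Sephadex G-10 and measured spectrofluorometrically, expressed as % control ± SEM.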

[7] = target: T1, Adrenergic receptor alpha-1 (Rattus norvegicus, UniProt P15823+P23944+P43140)
T1 sequence (P15823 whole entry): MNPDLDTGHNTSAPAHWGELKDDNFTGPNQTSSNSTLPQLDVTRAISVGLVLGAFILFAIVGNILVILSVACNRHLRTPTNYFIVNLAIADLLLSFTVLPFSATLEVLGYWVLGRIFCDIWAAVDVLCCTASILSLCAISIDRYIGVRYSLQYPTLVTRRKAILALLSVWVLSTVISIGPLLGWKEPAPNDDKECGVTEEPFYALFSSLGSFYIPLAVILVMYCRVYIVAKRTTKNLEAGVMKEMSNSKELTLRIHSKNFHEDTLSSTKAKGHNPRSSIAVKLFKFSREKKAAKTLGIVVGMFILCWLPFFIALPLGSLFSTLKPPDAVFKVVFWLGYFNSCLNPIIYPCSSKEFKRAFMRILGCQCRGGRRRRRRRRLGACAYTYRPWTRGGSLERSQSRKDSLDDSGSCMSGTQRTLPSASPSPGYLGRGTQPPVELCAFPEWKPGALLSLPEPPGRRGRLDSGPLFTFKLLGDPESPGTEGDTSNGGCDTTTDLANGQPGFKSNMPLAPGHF
T1 sequence (P23944 whole entry): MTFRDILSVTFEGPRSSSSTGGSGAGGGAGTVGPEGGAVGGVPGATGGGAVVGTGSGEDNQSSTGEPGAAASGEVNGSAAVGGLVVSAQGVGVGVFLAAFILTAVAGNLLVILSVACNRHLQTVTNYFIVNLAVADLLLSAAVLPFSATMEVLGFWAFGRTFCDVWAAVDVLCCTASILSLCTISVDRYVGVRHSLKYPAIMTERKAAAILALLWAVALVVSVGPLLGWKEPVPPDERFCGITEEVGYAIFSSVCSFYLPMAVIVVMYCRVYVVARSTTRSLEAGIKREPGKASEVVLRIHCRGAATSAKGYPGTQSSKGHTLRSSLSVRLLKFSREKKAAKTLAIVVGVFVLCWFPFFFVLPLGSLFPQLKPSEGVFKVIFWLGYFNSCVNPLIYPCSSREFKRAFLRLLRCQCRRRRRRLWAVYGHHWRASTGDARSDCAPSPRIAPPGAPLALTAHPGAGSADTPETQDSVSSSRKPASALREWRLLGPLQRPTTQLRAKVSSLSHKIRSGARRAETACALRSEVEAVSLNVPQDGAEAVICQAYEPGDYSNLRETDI
T1 sequence (P43140 whole entry): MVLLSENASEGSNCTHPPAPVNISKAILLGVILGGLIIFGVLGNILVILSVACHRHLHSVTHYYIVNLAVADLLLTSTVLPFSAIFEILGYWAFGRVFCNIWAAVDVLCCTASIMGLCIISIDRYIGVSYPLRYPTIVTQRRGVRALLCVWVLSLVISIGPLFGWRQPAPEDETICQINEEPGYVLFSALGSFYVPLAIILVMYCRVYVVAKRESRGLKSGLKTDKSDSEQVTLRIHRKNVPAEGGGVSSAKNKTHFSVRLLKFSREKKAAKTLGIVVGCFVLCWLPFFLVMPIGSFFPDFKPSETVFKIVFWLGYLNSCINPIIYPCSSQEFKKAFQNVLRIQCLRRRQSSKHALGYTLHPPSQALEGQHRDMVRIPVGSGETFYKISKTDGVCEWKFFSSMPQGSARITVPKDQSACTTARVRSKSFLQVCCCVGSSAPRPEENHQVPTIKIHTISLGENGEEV

[8] = target: Serotonin 2 (5-HT2) receptor (Rattus norvegicus, UniProt P30994+P08909+P14842); experiment: Binding affinity towards 5-hydroxytryptamine 2 receptor using [3H]- spiroperidol; format: protein assay
Outline: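 Serotonin-2 sites in rat cerebral cortex membranes (male Long-Evans, 150–250 g) with [3H]spiroperidol at 0.2 nM final. (+)-Butaclamol at 1.0 μM final was the reference. IC50 from four or five concentrations by nonlinear curve fitting.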

[9] = target: Beta-2 adrenergic receptor (Rattus norvegicus, UniProt P10608); experiment: Binding affinity against the beta-2 adrenergic receptor using [3H]- DHA
Outline: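 β2 sites in rat cerebellum membranes (male Long-Evans, 150–250 g) with [3H]dihydroalprenolol at 0.5 nM final. (-)-Alprenolol at 1 μM final defined the reference. IC50 from four or five concentrations by nonlinear curve fit.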

Rattus norvegicus [10] = experiment: Compound was tested for serum prolactin assay method in rats at 1 mg/kg dose after peroral administration; format: functional; conditions: route oral
Outline: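 Seven-week-old male Sprague–Dawley rats, five per group, were dosed orally and killed by decapitation 1 h later. Serum prolactin from trunk blood was measured by radioimmunoassay with [125I]-PRL and expressed as % of control (mean ± SEM).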

Rattus norvegicus [11] = experiment: Compound was tested for its affect on the accumulation of the dopamine metabolite homovanillic acid (HAV) in the rat striatum at 8 mg/kg dose after peroral administration; format: functional; conditions: route oral; outline: as §1

Chain of Beta-2 adrenergic receptor (P10608 whole entry): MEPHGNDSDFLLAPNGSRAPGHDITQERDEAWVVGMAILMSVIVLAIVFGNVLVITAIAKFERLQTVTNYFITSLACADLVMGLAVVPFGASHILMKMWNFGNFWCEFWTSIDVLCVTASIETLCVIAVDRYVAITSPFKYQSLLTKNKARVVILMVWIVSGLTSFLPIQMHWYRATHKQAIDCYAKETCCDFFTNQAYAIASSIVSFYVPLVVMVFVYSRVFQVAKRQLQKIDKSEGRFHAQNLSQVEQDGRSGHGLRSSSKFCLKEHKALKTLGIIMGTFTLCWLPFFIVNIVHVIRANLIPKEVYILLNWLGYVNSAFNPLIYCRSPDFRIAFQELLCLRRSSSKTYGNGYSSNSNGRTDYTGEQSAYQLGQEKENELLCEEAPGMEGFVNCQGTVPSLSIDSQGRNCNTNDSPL

IC50 [2] [µM]	IC50 [3] [µM]	IC50 [5] [µM]	IC50 [7] [µM]	IC50 [8] [µM]	IC50 [9] [µM]	SMILES	minimal effective dose [1] [mg/kg]	ED50 [4] [mg/kg]	Control (Rattus norvegicus [6]) [%]	Control (Rattus norvegicus [10]) [%]	Control (Rattus norvegicus [11]) [%]
> 10	> 10	> 10	> 10	–	–	Cc1nn(C)c(NC(=O)CNCCCN2CCCCC2C)c1C(=O)c1ccccc1F (stereo unspecified)	> 200	12.7	95.8	–	–
–	–	–	–	> 10	> 10	CCN(CC)CC(=O)Nc1c(C(=O)c2ccccc2F)c(C)nn1C	> 100	15.6	114.9	87.4	131.9
> 10	–	–	> 10	–	–	Cc1nn(C)c(N)c1C(=O)c1ccccc1F	–	–	–	–	–

Reference: ChEMBL document CHEMBL1123363, “(5-Amino-1,3-dimethyl-1H-pyrazol-4-yl)(2-fluorophenyl)methanones . A series of novel potential antipsychotic agents” (J Med Chem, 1986)
